Here are results for 4 compounds from ChEMBL document CHEMBL1795258, “A diazen-1-ium-1,2-diolated nitric oxide donor ester prodrug of 3-(4-hydroxymethylphenyl)-4-(4-methanesulfonylphenyl)-5H-furan-2-one: synthesis, biological evaluation and nitric oxide release studies” (Bioorg Med Chem Lett, 2011).

Data set [1] has as its system Mesenteric artery. The data set is described as follows: tissue or blood. The settings on record: Rattus norvegicus, Long Evans.
Data set [2] concerns Mesenteric artery. The data set is described as follows: Inhibition of acetylcholine-induced relaxation in Long Evans rat phenylephrine pre-constricted mesenteric arteries assessed as maximum response (reference value: 0.38 +/- 0.01 g/mm). It is filed as functional.
The test system of data set [3] is Mesenteric artery. The data set is described as follows: Inhibition of phenylephrine-induced vasoconstriction in Long Evans rat mesenteric arteries treated 45 mins before phenylephrine challenge. It is filed as functional. In outline: (§1)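 Second-order mesenteric arteries (<250 in diameter, ~2 mm long) dissected in cold (0–4 °C) HEPES-buffered phosphate saline, pH 7.4. Mounted on isometric wire myograph and pretreated 45 min with test compound (1 μM) or DMSO. Constriction to phenylephrine 10^-7–5 × 10^-5 M then recorded.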

The next data set relates to Rattus norvegicus. The data set is described as follows: Antiinflammatory activity in po dosed rat assessed as inhibition of carrageenan-induced foot paw edema after 3 hrs. It is filed as functional. The method, boiled down: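 Carrageenan-induced rat paw edema; test compound given orally, edema inhibition read at 3 h; potency reported as ED50 in μmol/kg.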
A general note: In the carrageenan paw model, swelling and tenderness develop within hours.

Data set [4] deals with Mesenteric artery. Put plainly: Inhibition of phenylephrine-induced vasoconstriction in Long Evans rat mesenteric arteries assessed as maximum response treated 45 mins before phenylephrine challenge (reference value: 2.13 +/- 0.23 g/mm). It is filed as functional. The method, boiled down:
as §1

The target in data set [5] is T1, Prostaglandin G/H synthase 1 (Ovis aries, UniProt P05979).
T1 sequence (P05979 whole entry): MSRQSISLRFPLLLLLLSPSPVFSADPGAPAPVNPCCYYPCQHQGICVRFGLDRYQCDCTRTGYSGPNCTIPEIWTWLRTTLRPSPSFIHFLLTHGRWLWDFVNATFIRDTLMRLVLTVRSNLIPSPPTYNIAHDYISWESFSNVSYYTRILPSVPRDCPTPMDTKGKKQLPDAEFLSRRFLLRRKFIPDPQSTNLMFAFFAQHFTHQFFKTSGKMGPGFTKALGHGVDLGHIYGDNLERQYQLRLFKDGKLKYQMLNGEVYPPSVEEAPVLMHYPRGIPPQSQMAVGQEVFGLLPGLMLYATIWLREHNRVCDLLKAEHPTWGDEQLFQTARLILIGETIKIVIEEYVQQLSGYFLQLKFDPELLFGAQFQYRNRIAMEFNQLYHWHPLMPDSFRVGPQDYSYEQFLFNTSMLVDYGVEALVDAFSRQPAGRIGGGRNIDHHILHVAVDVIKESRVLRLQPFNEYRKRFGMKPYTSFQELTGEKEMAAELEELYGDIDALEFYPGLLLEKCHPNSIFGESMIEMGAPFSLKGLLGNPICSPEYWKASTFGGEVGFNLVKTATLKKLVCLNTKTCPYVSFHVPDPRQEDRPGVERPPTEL
The data set is described as follows: Inhibition of ovine COX1 by enzyme immuno assay.

Data set [6] can be described thus: Prodrug activation in 1.0 x 10^-2 mM of phosphate buffered saline at pH 7.4 assessed as nitric oxide release after 1.5 hrs by Griess reaction in presence of rat serum. The settings on record: pH 7.4, 1.5 h. In outline:
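Compound at 1.0 × 10^-2 mM in pH 7.4 phosphate buffer with a little DMSO plus 90 μL rat serum in 2.4 mL, 37 °C for 1.5 h. Nitrite quantified by Griess reaction as % of theoretical 2 mol NO per mol. Mean of n = 3, variation ≤0.5%.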

Data set [7] is described as follows: Prodrug activation in 1.0 x 10^-2 mM of phosphate buffered saline at pH 7.4 assessed as nitric oxide release after 1.5 hrs by Griess reaction. The settings on record: buffer, pH 7.4, 1.5 h. It is filed as physicochemical. In outline:
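Compound at 1.0 × 10^-2 mM in pH 7.4 phosphate buffer with a little DMSO, 37 °C for 1.5 h. NO measured as nitrite by Griess reaction, expressed as % of theoretical 2 mol NO per mol. Mean of n = 3, variation ≤0.5%.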
Background: Nitrite, measured by Griess reagent, commonly stands in for NO production.

A word on the IC50: it is the concentration that inhibits the measured activity by half. A low value points to inhibition by little substance. What is called IC20 is the concentration at which the effect reaches the 20% level. Low values mean greater potency, high ones weaker potency. In general, ED50 refers to the dose that gives a 50% effect, or the effect in half of the subjects. Regarding `CS(=O)(=O)c1ccc(C2=C(c3ccccc3)C(=O)OC2)cc1` [ROFECOXIB], the IC50 in the data set on Mesenteric artery [1] amounted to 88 nM; with Mesenteric artery [3], 1660 nM. Besides, the figures for the Activity in the data set with Mesenteric artery [2] and with Mesenteric artery [4] were 0.23 g/mm and 1.32 g/mm, respectively. In the data set on Mesenteric artery [3], this compound registered an IC20 of 950 nM. Besides, the ED50 in the data set with Rattus norvegicus is 4.8 µmol/kg.

With `CS(=O)(=O)c1ccc(C2=C(c3ccc(CO)cc3)C(=O)OC2)cc1`, the results for the IC50 (with Mesenteric artery [1]; in data set [5]; in the data set on Mesenteric artery [3]) were 95 nM, 33100 nM and 1680 nM, respectively. The Activity in the data set on Mesenteric artery [2] is 0.3 g/mm; in the data set on Mesenteric artery [4] it was 1.51 g/mm. The IC20 in the data set on Mesenteric artery [3] is 1010 nM. The ED50 with Rattus norvegicus came to 113 µmol/kg.

Consider `CC(=O)OCO/N=[N+](/[O-])N1CCC[C@@H]1C(=O)OCc1ccc(C2=C(c3ccc(S(C)(=O)=O)cc3)COC2=O)cc1`, for which the figures for the IC50 (in data set [5]; in the data set on Mesenteric artery [3]) were > 100000 nM and 1750 nM, respectively. This compound also came in with an IC20 in the data set on Mesenteric artery [3] of 1370 nM. Also, the Activity came out at 38.4% in data set [6], 4.2% in data set [7] and 1.17 g/mm in the data set on Mesenteric artery [4]. Besides, the ED50 in the data set on Rattus norvegicus is 72.2 µmol/kg.

Turning to `[Na+].[O-]/N=[N+](/[O-])N1CCC[C@@H]1CO`, the Activity is on record as 85% in data set [6] and 84.5% in data set [7].
